Measured values gathered from unrelated publications.
Lines come from different studies, so protocols differ.
MET Y1235D: Hepatocyte growth factor receptor (MET, Homo sapiens, UniProt P08581, Y1235D)
MET: Hepatocyte growth factor receptor (MET, Homo sapiens, UniProt P08581)
MET M1250T: Hepatocyte growth factor receptor (MET, Homo sapiens, UniProt P08581, M1250T)

| Structure (SMILES) | target | observed | action | technique | tested at | endpoint | value |
| --- | --- | --- | --- | --- | --- | --- | --- |
| CN([C@@H]1CCc2c(CC(=O)O)c3cc(S(C)(=O)=O)ccc3n2C1)S(=O)(=O)c1ccc(F)cc1 | MET Y1235D | cell-free assay | – | competition with immobilised ligand | 1 µM | remaining binding | 100% |
| CN(C)C1CCN(CC#Cc2nn(C3CCCC3)c3nc(NCc4ccccc4)ncc23)C1 (centres unmarked) | MET | enzyme activity | inhibitor | FRET | 1 µM | inhibition | 28% |
| Cc1ccc(C(=O)Nc2ccc(CN3CCN(C)CC3)c(C(F)(F)F)c2)cc1C#Cc1cnc2cccnn12 | MET M1250T | cell-free assay | – | – | 23.5 nM | remaining signal | 86% |
| Cc1ccc(NC(=O)c2ccc(C)c(C(F)(F)F)c2)cc1C#Cc1nn(C2CCC(O)CC2)c2ncnc(N)c12 (centres unmarked) | Hepatocyte growth factor receptor (MET, Homo sapiens, UniProt P08581, Y1230C) | cell-free assay | – | – | 10 µM | remaining signal | 139% |
| COc1cc(Nc2c(C#N)cnc3cc(OCCCN4CCN(C)CC4)c(OC)cc23)c(Cl)cc1Cl | MET | cell-free assay | – | – | 0.5 µM | remaining signal | 84.5% |
| Cc1cnc(NC2CCOCC2)nc1-n1cnc(C(=O)NC(CN)c2cc(F)cc(Cl)c2)c1 (centres unmarked) | Hepatocyte growth factor receptor (MET, Homo sapiens, UniProt P08581, D1228H) | enzyme activity | inhibitor | radiometric | 1 µM | remaining activity | 98% |
| O=C(Nc1cnn(-c2csc(C(=O)NC3COC3)c2)c1)Nc1c(F)cccc1Cl | MET | enzyme activity | inhibitor | – | 5 µM | remaining activity | 86.1% |
| Nc1ncnc2occ(-c3ccc(NC(=O)Nc4cc(C(F)(F)F)ccc4F)cc3)c12 | MET Y1235D | cell-free assay | – | – | 20 µM | remaining signal | 1.6% |
| CNC(=O)Nc1ccc2c(c1)CC[C@@]21OC(=O)N(CC(=O)N(Cc2ccc(F)cc2)[C@@H](C)C(F)(F)F)C1=O | MET M1250T | cell-free assay | – | competition with immobilised ligand | 1 µM | remaining binding | 75% |
| Oc1ccc(-c2nc(-c3ccncc3)c(-c3ccc(F)cc3)[nH]2)cc1 | MET | cell-free assay | – | – | 0.5 µM | remaining signal | 94.4% |
| Cc1cc(NC(=O)c2cccc3cc(-c4cccc5[nH]nc(N)c45)ccc23)ccc1F | Hepatocyte growth factor receptor (MET, Homo sapiens, UniProt P08581, Y1230H) | enzyme activity | inhibitor | – | 0.1 µM | activity vs control | 106% |
| CC(C)(C)c1nc2c(s1)c1nc(N)ncc1c1ccc(NS(=O)(=O)c3c(F)cccc3F)c(F)c12 | MET | enzyme activity | inhibitor | radiometric | 1 µM | remaining activity | 90% |
| CNC(=O)c1cc2c(Oc3ccc(NC(=O)C4(C(=O)Nc5ccc(F)cc5)CC4)cc3)ccnc2cc1OC | Hepatocyte growth factor receptor (MET, Homo sapiens, UniProt P08581, Y1230D) | enzyme activity | inhibitor | radiometric | 1 µM | inhibition | 100% |
| O=S(=O)(NC1CCC(c2cc(F)ccc2F)(S(=O)(=O)c2ccc(Cl)cc2)CC1)C(F)(F)F (centres unmarked) | MET | cell-free assay | – | competition with immobilised ligand | 1 µM | remaining binding | 100% |
| CC/C(=N\NC(=O)NCc1cccc(O)c1)c1ccc(O)c(C)c1O | MET Y1235D | enzyme activity | inhibitor | – | 0.1 µM | inhibition | 0.7% |
| Cc1cc(C)c(-n2ccn3nc(-c4cccnc4)cc23)cc1NC(=O)c1cc(C#N)cc(S(F)(F)(F)(F)F)c1 | MET | cell-free assay | – | competition with immobilised ligand | 0.1 µM | remaining binding | 82.8% |
| COc1cc2ncnc(Nc3ccc(F)c(Cl)c3)c2cc1OCCCN1CCOCC1 | MET | cell-free assay | – | – | 0.5 µM | remaining signal | 92.4% |
| COc1cc(-c2cn(C3CCc4ccccc4N(CC(F)(F)F)C3=O)nn2)ccc1-n1ccc(C)n1 (centres unmarked) | MET Y1235D | cell-free assay | – | competition with immobilised ligand | 1 µM | remaining binding | 93% |
| CCN(CC)CCNC(=O)c1c(C)[nH]c(/C=C2\C(=O)Nc3ccc(F)cc32)c1C | MET | cell-free assay | – | – | 0.5 µM | remaining signal | 91% |
| Cc1ccc(C(=O)NCc2ccsc2)cc1C#Cc1cn(C(C)C)c2ncnc(N)c12 | MET | enzyme activity | inhibitor | – | 1 µM | activity vs control | 86% |
